Results as given in ChEMBL document CHEMBL1131139, “Synthesis and antibacterial activity of ketolides (6-O-methyl-3-oxoerythromycin derivatives): a new class of antibacterials highly potent against macrolide-resistant and -susceptible respiratory pathogens” (1998).
≈ marks a conversion by molar mass, not a printed value.

How the values were obtained:
Escherichia coli = assay: In vitro inhibitory activity against Escherichia coli (250 UC5); type: functional
Procedure, shortened: (§1)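 Two-fold agar dilution on Mueller-Hinton agar (pH 7.4). Inoculum from overnight plate cultures suspended in Mueller-Hinton broth, adjusted to 10^9 CFU/mL, diluted 1:200 and spotted by multipoint inoculator at about 10^4 CFU/spot. Plates incubated 37 °C for 20 h. MIC taken as lowest concentration with no visible growth.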

Haemophilus influenzae [1] = assay: In vitro inhibitory activity against Haemophilus influenzae (351CB12); type: functional; procedure, shortened: as §1
Haemophilus influenzae [2] = assay: In vitro inhibitory activity against Haemophilus influenzae (351HT3); type: functional; procedure, shortened: as §1
Mus musculus [3] = assay: (§2) In Vivo evaluation for its effective dose against Haemophilus influenzae (351RD7 AmpR beta (+)); type: functional
Procedure, shortened: (§3)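 Male Charles River CD1 mice, 20-22 g, 10 per dose group, infected intraperitoneally with 0.5 mL diluted overnight broth culture (physiological buffer or 5% hog mucine) at 10-100 times the minimal lethal dose. Compound suspended in carboxymethylcellulose, 0.5 mL given orally immediately and 4 h postinfection. Survival followed 8-10 days; ED50 (unitary dose protecting 50% from death) by Litchfield-Wilcoxon probit method.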

Mus musculus [4] = assay: (§4) In Vivo evaluation for its effective dose against Haemophilus influenzae (351GR1); type: functional; procedure, shortened: as §3
Mus musculus [5] = assay: (§5) In Vivo evaluation for its effective dose against Haemophilus influenzae (351TO19 AmpR beta (-)); type: functional; procedure, shortened: as §3
Mus musculus [6] = assay: (§6) In Vivo evaluation for its effective dose against Staphylococcus aureus (011GO25 EryRi.; type: functional; procedure, shortened: as §3
Mus musculus [7] = assay: (§7) In Vivo evaluation for its effective dose against Staphylococcus aureus (011UC4).; type: functional; procedure, shortened: as §3
Mus musculus [8] = assay: (§8) In Vivo evaluation for its effective dose against Streptococcus pneumoniae (030Cr29 EryRc); type: functional; procedure, shortened: as §3
Mus musculus [9] = assay: (§9) In Vivo evaluation for its effective dose against Streptococcus pneumoniae (030MV2 EryRc); type: functional; procedure, shortened: as §3
Mus musculus [10] = assay: (§10) In Vivo evaluation for its effective dose against Streptococcus pneumoniae (030RO1 EryRi); type: functional; procedure, shortened: as §3
Mus musculus [11] = assay: (§11) In Vivo evaluation for its effective dose against Streptococcus pneumoniae (030SJ1 EryRc); type: functional; procedure, shortened: as §3
Mus musculus [12] = assay: (§12) In Vivo evaluation for its effective dose against Streptococcus pneumoniae (030SJ6 EryRc); type: functional; procedure, shortened: as §3
Mus musculus [13] = assay: (§13) In Vivo evaluation for its effective dose against Streptococcus pneumoniae (032UC1); type: functional; procedure, shortened: as §3
Mus musculus [14] = assay: (§14) In Vivo evaluation for its effective dose against Streptococcus pyogenes (02A1UC1); type: functional; procedure, shortened: as §3
[15] = system: Staphylococcus epidermidis; assay: In vitro inhibitory activity against Staphylococcus epidermidis (EryRi 012GO11i); type: functional; procedure, shortened: as §1
Staphylococcus aureus [16] = assay: In vitro inhibitory activity against Staphylococcus aureus (011UC4); type: functional; procedure, shortened: as §1
Staphylococcus aureus [17] = assay: In vitro inhibitory activity against Staphylococcus aureus (EryRi 011GO25i); type: functional; procedure, shortened: as §1
Streptococcus pneumoniae [18] = assay: In vitro inhibitory activity against Streptococcus pneumoniae (032UC1); type: functional; procedure, shortened: as §1
Streptococcus pneumoniae [19] = assay: In vitro inhibitory activity against Streptococcus pneumoniae (EryRc 030SJ1); type: functional; procedure, shortened: as §1
Streptococcus pneumoniae [20] = assay: In vitro inhibitory activity against Streptococcus pneumoniae (EryRi 030SJ5i); type: functional; procedure, shortened: as §1
Staphylococcus aureus [21] = assay: In vitro inhibitory activity against Staphylococcus aureus (EryRc 011CB20); type: functional; procedure, shortened: as §1
Streptococcus pyogenes [22] = assay: In vitro inhibitory activity against Streptococcus pyogenes (02A1UC1)
Enterococcus [23] = assay: In vitro inhibitory activity against enterococci EryRc (13); type: functional
Enterococcus [24] = assay: In vitro inhibitory activity against enterococci EryRi (19); type: functional
Haemophilus [25] = assay: In vitro inhibitory activity against Haemophilus AmpR (37); type: functional
Haemophilus [26] = assay: In vitro inhibitory activity against Haemophilus AmpS (43); type: functional
Haemophilus influenzae [27] = assay: as §2; type: functional; procedure, shortened: as §3
Haemophilus influenzae [28] = assay: as §4; type: functional; procedure, shortened: as §3
Haemophilus influenzae [29] = assay: as §5; type: functional; procedure, shortened: as §3
Staphylococcus aureus [30] = assay: as §6; type: functional; procedure, shortened: as §3
Staphylococcus aureus [31] = assay: as §7; type: functional; procedure, shortened: as §3
Streptococcus pneumoniae [32] = assay: as §8; type: functional; procedure, shortened: as §3
Streptococcus pneumoniae [33] = assay: as §9; type: functional; procedure, shortened: as §3
Streptococcus pneumoniae [34] = assay: as §10; type: functional; procedure, shortened: as §3
Streptococcus pneumoniae [35] = assay: as §11; type: functional; procedure, shortened: as §3
Streptococcus pneumoniae [36] = assay: as §12; type: functional; procedure, shortened: as §3
Streptococcus pneumoniae [37] = assay: as §13; type: functional; procedure, shortened: as §3
Streptococcus pyogenes [38] = assay: as §14; type: functional; procedure, shortened: as §3
[39] = In vitro inhibitory activity against Pneumococci EryRc (34); type: functional
[40] = In vitro inhibitory activity against Pneumococci PenR (65); type: functional
Streptococcus sp. [41] = assay: In vitro inhibitory activity against Streptococci EryR (27); type: functional
Streptococcus sp. [42] = assay: In vitro inhibitory activity against Streptococci EryRi (98); type: functional
Staphylococcus sp. = assay: In vitro inhibitory activity against Staphylococci EryRi (65); type: functional
Streptococcus pyogenes [43] = assay: In vitro inhibitory activity against Streptococcus pyogenes (02A1UC1); type: functional; procedure, shortened: as §1
[44] = system: Staphylococcus epidermidis; assay: In vitro inhibitory activity against Staphylococcus epidermidis (EryRc 011CB2)

CC[C@H]1OC(=O)[C@H](C)C(=O)[C@H](C)[C@@H](O[C@@H]2O[C@H](C)C[C@H](N(C)C)[C@H]2O)[C@](C)(OC)C[C@@H](C)C(=O)[C@H](C)[C@H]2N(NCCCc3ccnc4ccccc34)C(=O)O[C@]12C
MIC (Escherichia coli): 40 µg/mL (≈ 50.2 µM)
MIC (Haemophilus influenzae [1]): 0.6 µg/mL (≈ 0.753 µM)
MIC (Haemophilus influenzae [2]): 0.6 µg/mL (≈ 0.753 µM)
ED50 (Mus musculus [3]): 116 mg/kg
ED50 (Mus musculus [4]): 142 mg/kg
ED50 (Mus musculus [5]): 410 mg/kg
ED50 (Mus musculus [6]): 13 mg/kg
ED50 (Mus musculus [7]): 20 mg/kg
ED50 (Mus musculus [8]): 15 mg/kg
ED50 (Mus musculus [9]): 19 mg/kg
ED50 (Mus musculus [10]): 30 mg/kg
ED50 (Mus musculus [11]): 42 mg/kg
ED50 (Mus musculus [12]): 17 mg/kg
ED50 (Mus musculus [13]): 15.8 mg/kg
ED50 (Mus musculus [14]): 16 mg/kg
MIC [15]: 0.04 µg/mL (≈ 0.0502 µM)
MIC (Staphylococcus aureus [16]): 0.02 µg/mL (≈ 0.0251 µM)
MIC (Staphylococcus aureus [17]): 0.08 µg/mL (≈ 0.1 µM)
MIC (Streptococcus pneumoniae [18]): 0.02 µg/mL (≈ 0.0251 µM)
MIC (Streptococcus pneumoniae [19]): 0.15 µg/mL (≈ 0.188 µM)
MIC (Streptococcus pneumoniae [20]): 0.02 µg/mL (≈ 0.0251 µM)
MIC (Staphylococcus aureus [21]): 40 µg/mL (≈ 50.2 µM)
MIC (Streptococcus pyogenes [22]): 0.02 µg/mL (≈ 0.0251 µM)

CC[C@H]1OC(=O)[C@H](C)[C@@H](O[C@H]2C[C@@](C)(OC)[C@@H](O)[C@H](C)O2)[C@H](C)[C@@H](O[C@@H]2O[C@H](C)C[C@H](N(C)C)[C@H]2O)[C@](C)(O)C[C@@H](C)CN(C)[C@H](C)[C@@H](O)[C@]1(C)O [AZITHROMYCIN]
MIC50 (Enterococcus [23]): 10 µg/mL (≈ 13.4 µM)
MIC90 (Enterococcus [23]): 40 µg/mL (≈ 53.4 µM)
MIC50 (Enterococcus [24]): 40 µg/mL (≈ 53.4 µM)
MIC90 (Enterococcus [24]): 40 µg/mL (≈ 53.4 µM)
MIC (Escherichia coli): 20 µg/mL (≈ 26.7 µM)
MIC (Haemophilus influenzae [1]): 1.2 µg/mL (≈ 1.6 µM)
MIC (Haemophilus influenzae [2]): 1.2 µg/mL (≈ 1.6 µM)
MIC50 (Haemophilus [25]): 0.3 µg/mL (≈ 0.401 µM)
MIC90 (Haemophilus [25]): 1.2 µg/mL (≈ 1.6 µM)
MIC50 (Haemophilus [26]): 0.15 µg/mL (≈ 0.2 µM)
MIC90 (Haemophilus [26]): 1.2 µg/mL (≈ 1.6 µM)
ED50 (Haemophilus influenzae [27]): 117 mg/kg
ED50 (Haemophilus influenzae [28]): 109 mg/kg
ED50 (Haemophilus influenzae [29]): 368 mg/kg
ED50 (Staphylococcus aureus [30]): > 100 mg/kg
ED50 (Staphylococcus aureus [31]): 60 mg/kg
ED50 (Streptococcus pneumoniae [32]): > 100 mg/kg
ED50 (Streptococcus pneumoniae [33]): > 100 mg/kg
ED50 (Streptococcus pneumoniae [34]): > 100 mg/kg
ED50 (Streptococcus pneumoniae [35]): > 100 mg/kg
ED50 (Streptococcus pneumoniae [36]): > 100 mg/kg
ED50 (Streptococcus pneumoniae [37]): > 50 mg/kg
ED50 (Streptococcus pyogenes [38]): 16 mg/kg
MIC50 [39]: 40 µg/mL (≈ 53.4 µM)
MIC90 [39]: 40 µg/mL (≈ 53.4 µM)
MIC50 [40]: 2.5 µg/mL (≈ 3.34 µM)
MIC90 [40]: 40 µg/mL (≈ 53.4 µM)
MIC [15]: 40 µg/mL (≈ 53.4 µM)
MIC50 (Streptococcus sp. [41]): 10 µg/mL (≈ 13.4 µM)
MIC90 (Streptococcus sp. [41]): 40 µg/mL (≈ 53.4 µM)
MIC50 (Streptococcus sp. [42]): 40 µg/mL (≈ 53.4 µM)
MIC90 (Streptococcus sp. [42]): 40 µg/mL (≈ 53.4 µM)
MIC50 (Staphylococcus sp.): 40 µg/mL (≈ 53.4 µM)
MIC90 (Staphylococcus sp.): 40 µg/mL (≈ 53.4 µM)
MIC (Staphylococcus aureus [16]): 0.3 µg/mL (≈ 0.401 µM)
MIC (Staphylococcus aureus [17]): 40 µg/mL (≈ 53.4 µM)
MIC (Streptococcus pneumoniae [18]): 0.15 µg/mL (≈ 0.2 µM)
MIC (Streptococcus pneumoniae [19]): 40 µg/mL (≈ 53.4 µM)
MIC (Streptococcus pneumoniae [20]): 40 µg/mL (≈ 53.4 µM)
MIC (Streptococcus pyogenes [43]): 0.6 µg/mL (≈ 0.801 µM)
MIC (Staphylococcus aureus [21]): 40 µg/mL (≈ 53.4 µM)

CC[C@H]1OC(=O)[C@H](C)C(=O)[C@H](C)[C@@H](O[C@@H]2O[C@H](C)C[C@H](N(C)C)[C@H]2O)[C@](C)(OC)C[C@@H](C)C(=O)[C@H](C)[C@H]2N(CCCCc3ccnc4ccccc34)C(=O)O[C@]12C
MIC (Escherichia coli): 40 µg/mL (≈ 50.3 µM)
MIC (Haemophilus influenzae [1]): 1.2 µg/mL (≈ 1.51 µM)
MIC (Haemophilus influenzae [2]): 1.2 µg/mL (≈ 1.51 µM)
MIC [15]: 0.15 µg/mL (≈ 0.188 µM)
MIC (Staphylococcus aureus [16]): 0.04 µg/mL (≈ 0.0503 µM)
MIC (Staphylococcus aureus [17]): 0.08 µg/mL (≈ 0.101 µM)
MIC (Streptococcus pneumoniae [18]): 0.02 µg/mL (≈ 0.0251 µM)
MIC (Streptococcus pneumoniae [19]): 1.2 µg/mL (≈ 1.51 µM)
MIC (Streptococcus pneumoniae [20]): 0.02 µg/mL (≈ 0.0251 µM)
MIC (Streptococcus pyogenes [43]): 0.02 µg/mL (≈ 0.0251 µM)
MIC [44]: 40 µg/mL (≈ 50.3 µM)
